≈ marks a conversion by molar mass, not a printed value.
Columns and labels:
[1] = system: Human immunodeficiency virus 1; assay: Antiviral activity against HIV1 harboring reverse transcriptase Y181C/K103N double mutant infected in primary MT4 cells assessed as inhibition of virus-induced cytopathogenicity after 4 days by MTS assay; format: functional, organism-based; conditions: Human immunodeficiency virus 1, MT4, 96 h
[2] = system: Human immunodeficiency virus 1; assay: Antiviral activity against HIV1 harboring reverse transcriptase Y181C mutant infected in primary MT4 cells assessed as inhibition of virus-induced cytopathogenicity after 4 days by MTS assay; format: functional, organism-based; conditions: Human immunodeficiency virus 1, MT4, 96 h
[3] = Antiviral activity against HIV1 BH10 harboring wild type reverse transcriptase infected in primary MT4 cells assessed as inhibition of virus-induced cytopathogenicity after 4 days by MTS assay; format: functional, cell-based, Human immunodeficiency virus type 1 BH10; conditions: Human immunodeficiency virus 1, MT4, 96 h
[4] = system: Human immunodeficiency virus 1; assay: Antiviral activity against HIV1 harboring reverse transcriptase K103N mutant infected in primary MT4 cells assessed as inhibition of virus-induced cytopathogenicity after 4 days by MTS assay; format: functional, organism-based; conditions: Human immunodeficiency virus 1, MT4, 96 h
[5] = system: Human immunodeficiency virus 1; assay: Antiviral activity against HIV1 harboring reverse transcriptase Y181C mutant infected in secondary MT4 cells assessed as inhibition of virus-induced cytopathogenicity after 4 days by MTS assay; format: functional, organism-based; conditions: Human immunodeficiency virus 1, MT4, 96 h
[6] = system: Human immunodeficiency virus 1; assay: Antiviral activity against HIV1 harboring reverse transcriptase K103N mutant infected in secondary MT4 cells assessed as inhibition of virus-induced cytopathogenicity after 4 days by MTS assay; format: functional, organism-based; conditions: Human immunodeficiency virus 1, MT4, 96 h
[7] = system: Human immunodeficiency virus 1; assay: Antiviral activity against HIV1 harboring reverse transcriptase Y181C/K103N double mutant infected in secondary MT4 cells assessed as inhibition of virus-induced cytopathogenicity after 4 days by MTS assay; format: functional, organism-based; conditions: Human immunodeficiency virus 1, MT4, 96 h
[8] = Antiviral activity against HIV1 BH10 harboring wild type reverse transcriptase infected in secondary MT4 cells assessed as inhibition of virus-induced cytopathogenicity after 4 days by MTS assay; format: functional, cell-based, Human immunodeficiency virus type 1 BH10; conditions: Human immunodeficiency virus 1, MT4, 96 h
[9] = Cmax in fasted Sprague-Dawley rat at 2 mg/kg, iv after 0.083 to 24 hrs by LC-MS/MS method; format: ADME, organism-based; set-up: dose 2 mg/kg, route intravenous; conditions: in vivo
[10] = Aqueous solubility of the compound at pH 7; format: physicochemical; conditions: aqueous medium
[11] = Cmax in fed cynomolgus monkey at 1 mg/kg, iv after 0.083 to 24 hrs by LC-MS/MS method; format: ADME, organism-based, Macaca fascicularis; set-up: dose 1 mg/kg, route intravenous; conditions: in vivo
Outline: (§1)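 Fed beagle dogs and fed male cynomolgus monkeys were dosed at 1 mg/kg IV or 5 mg/kg PO in 10% dimethylacetamide/10% ethanol/80% PEG400. Femoral-vein blood was drawn predose and at 0.083–24 h into lithium-heparin tubes. Plasma was stored at -70 °C and parent drug was measured by LC-MS/MS. Values are mean parameters (n=3 or 2).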

[12] = Cmax in fed beagle dog at 1 mg/kg, iv after 0.083 to 24 hrs by LC-MS/MS method; format: ADME, organism-based, Canis lupus familiaris; set-up: dose 1 mg/kg, route intravenous; conditions: in vivo; outline: as §1
[13] = Half life in fed beagle dog at 1 mg/kg, iv by LC-MS/MS method; format: ADME, organism-based, Canis lupus familiaris; conditions: in vivo; outline: as §1
[14] = Cmax in fed beagle dog at 5 mg/kg, po after 0.083 to 24 hrs by LC-MS/MS method; format: ADME, organism-based, Canis lupus familiaris; set-up: dose 5 mg/kg, route oral; conditions: in vivo; outline: as §1
[15] = Half life in dog hepatocytes; format: ADME, cell-based, Canis lupus familiaris, Hepatocyte
Outline: (§2)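 Metabolic stability was measured in hepatocytes as the half-life (min) of parent compound depletion. Values come from independent experiments using hepatocytes from 5 to 7 donors.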

[16] = Clearance in fasted Sprague-Dawley rat at 2 mg/kg, iv after 0.083 to 24 hrs by LC-MS/MS method; format: ADME, organism-based; conditions: in vivo
[17] = Clearance in fed beagle dog at 1 mg/kg, iv after 0.083 to 24 hrs by LC-MS/MS method; format: ADME, organism-based, Canis lupus familiaris; conditions: in vivo; outline: as §1
[18] = Tmax in fed cynomolgus monkey at 5 mg/kg, po by LC-MS/MS method; format: ADME, organism-based, Macaca fascicularis; conditions: in vivo; outline: as §1
[19] = Half life in monkey hepatocytes; format: ADME, cell-based, Macaca mulatta, Hepatocyte; conditions: rhesus monkey; outline: as §2
[20] = Half life in fasted Sprague-Dawley rat at 10 mg/kg, po by LC-MS/MS method; format: ADME, organism-based; conditions: in vivo
Outline: (§3)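 Fasted Sprague Dawley rats received 10 mg/kg orally in 10% dimethylacetamide/10% ethanol/80% PEG400. Plasma was stored at -70 °C until LC-MS/MS quantitation. Values are mean parameters (n=3 or 2).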

[21] = system: Human immunodeficiency virus 1; assay: Potency index, ratio of EFV EC50 to compound EC50 for HIV1 harboring reverse transcriptase K103N mutant; format: functional
[22] = Half life in fed beagle dog at 5 mg/kg, po by LC-MS/MS method; format: ADME, organism-based, Canis lupus familiaris; conditions: in vivo; outline: as §1
[23] = Oral bioavailability in fed beagle dog at 5 mg/kg after 0.083 to 24 hrs by LC-MS/MS method; format: ADME, organism-based, Canis lupus familiaris; conditions: in vivo; outline: as §1
[24] = Half life in fasted Sprague-Dawley rat at 2 mg/kg, iv by LC-MS/MS method; format: ADME, organism-based; conditions: in vivo
[25] = Cmax in fed cynomolgus monkey at 5 mg/kg, po after 0.083 to 24 hrs by LC-MS/MS method; format: ADME, organism-based, Macaca fascicularis; set-up: dose 5 mg/kg, route oral; conditions: in vivo; outline: as §1
[26] = Half life in rat hepatocytes; format: ADME, cell-based, Hepatocyte; outline: as §2
[27] = system: Human immunodeficiency virus 1; assay: Potency index, ratio of EFV EC50 to compound EC50 for HIV1 harboring reverse transcriptase Y181C/K103N double mutant; format: functional
[28] = Cmax in fasted Sprague-Dawley rat at 10 mg/kg, po after 0.083 to 24 hrs by LC-MS/MS method; format: ADME, organism-based; set-up: dose 10 mg/kg, route oral; conditions: in vivo; outline: as §3
[29] = Half life in fed cynomolgus monkey at 5 mg/kg, po by LC-MS/MS method; format: ADME, organism-based, Macaca fascicularis; conditions: in vivo; outline: as §1
[30] = Oral bioavailability in fed cynomolgus monkey at 5 mg/kg after 0.083 to 24 hrs by LC-MS/MS method; format: ADME, organism-based, Macaca fascicularis; conditions: in vivo; outline: as §1
[31] = Clearance in fed cynomolgus monkey at 1 mg/kg, iv after 0.083 to 24 hrs by LC-MS/MS method; format: ADME, organism-based, Macaca fascicularis; conditions: in vivo; outline: as §1
[32] = Half life in fed cynomolgus monkey at 1 mg/kg, iv by LC-MS/MS method; format: ADME, organism-based, Macaca fascicularis; conditions: in vivo; outline: as §1

With `COP(=O)(c1cncc(/C=C/C#N)c1)c1c(C(N)=O)[nH]c2ccc(Cl)cc12` (centres undefined) as the compound, how does the EC50 [1] read?
The EC50 was 192 nM.

And the EC50 [2]?
The EC50 was 2.5 nM.

What about the EC50 [3] of the same compound?
Its EC50 is 1 nM.

What about the EC50 [4] of the same compound?
Its EC50 is 9.5 nM.

What does the source list for `COP(=O)(c1cccc(/C=C/C#N)c1)c1c(C(N)=O)[nH]c2ccc(Cl)cc12` (centres undefined)?
EC50 [5]: 3.2 nM; EC50 [6]: 1.8 nM; EC50 [7]: 49.5 nM; EC50 [8]: 3.4 nM

For `COP(=O)(c1cc(C)cc(/C=C/C#N)c1)c1c(C(N)=O)[nH]c2ccc(Cl)cc12` (single isomer, unassigned; form 1) [FOSDEVIRINE], which Cmax [9] is on record?
The Cmax was 88 ng/mL.

What about the solubility [10] of the same compound?
The solubility was 20 µM (≈ 8.28 µg/mL).

What about the Cmax [11] of the same compound?
Its Cmax is 1460 ng/mL.

And the Cmax [12]?
Its Cmax is 290 ng/mL.

And the EC50 [1]?
The EC50 was 11 nM.

And the half-life [13]?
The half-life was 3.9 h.

And the Cmax [14]?
Its Cmax is 18 ng/mL.

And the half-life [15]?
The half-life was 0.35 h.

What about the clearance [16] of the same compound?
Its clearance is 1.18 mL/min/kg.

What about the clearance [17] of the same compound?
The clearance was 30.5 mL/min/kg.

And the Tmax [18]?
Its Tmax is 3 h.

What about the half-life [19] of the same compound?
The half-life was 0.867 h.

What about the half-life [20] of the same compound?
Its half-life is 5.9 h.

And the “Ratio EC50” value [21]?
The value was 30.

What about the half-life [22] of the same compound?
Its half-life is 2.4 h.

And the bioavailability [23]?
The bioavailability was 4%.

What about the half-life [24] of the same compound?
The half-life was 0.2 h.

What about the EC50 [2] of the same compound?
Its EC50 is 1.3 nM.

And the Cmax [25]?
The Cmax was 945 ng/mL.

What about the half-life [26] of the same compound?
Its half-life is 0.283 h.

And the “Ratio EC50” value [27]?
Its value is 4.

What about the EC50 [3] of the same compound?
Its EC50 is 1 nM.

What about the Cmax [28] of the same compound?
The Cmax was 25 ng/mL.

What about the EC50 [4] of the same compound?
Its EC50 is 2.8 nM.

And the half-life [29]?
Its half-life is 3.1 h.

And the bioavailability [30]?
The bioavailability was 42%.

And the clearance [31]?
The clearance was 5.5 mL/min/kg.

What about the half-life [32] of the same compound?
Its half-life is 2 h.

For `COP(=O)(c1cc(C)cc(/C=C/C#N)c1)c1c(C(N)=O)[nH]c2ccc(Cl)cc12` (racemic), which EC50 [1] is on record?
The EC50 was 16.6 nM.

And the EC50 [2]?
The EC50 was 3 nM.

What about the EC50 [3] of the same compound?
Its EC50 is 2.9 nM.

And the EC50 [4]?
The EC50 was 3 nM.

For `O=C1Nc2ccc(Cl)cc2[C@@](C#CC2CC2)(C(F)(F)F)O1` [EFAVIRENZ], which solubility [10] is on record?
Its solubility is under 0.5 µM.

And the EC50 [1]?
The EC50 was 58 nM.

And the EC50 [2]?
Its EC50 is 1.8 nM.

And the EC50 [3]?
Its EC50 is 0.7 nM.

And the EC50 [4]?
Its EC50 is 37 nM.

For `COP(=O)(c1cccs1)c1c(C(N)=O)[nH]c2ccc(Cl)cc12` (centres undefined), which EC50 [1] is on record?
The EC50 was over 1000 nM.

And the EC50 [2]?
The EC50 was 3.4 nM.

And the EC50 [3]?
Its EC50 is 0.3 nM.

What about the EC50 [4] of the same compound?
The EC50 was 8.6 nM.

For `COP(=O)(c1cc(C(F)(F)F)cc(C(F)(F)F)c1)c1c(C(N)=O)[nH]c2ccc(Cl)cc12` (centres undefined), which EC50 [1] is on record?
Its EC50 is over 1000 nM.

And the EC50 [2]?
Its EC50 is 527 nM.

What about the EC50 [3] of the same compound?
Its EC50 is 24.6 nM.

And the EC50 [4]?
The EC50 was 947 nM.

For `COc1cc(C)cc(P(=O)(OC)c2c(C(N)=O)[nH]c3ccc(Cl)cc23)c1` (centres undefined), which EC50 [1] is on record?
Its EC50 is 663 nM.

What about the EC50 [2] of the same compound?
Its EC50 is 9 nM.

What about the EC50 [3] of the same compound?
The EC50 was 0.4 nM.

And the EC50 [4]?
Its EC50 is 23 nM.

With `COP(=O)(c1cc(C)cc(Cl)c1)c1c(C(N)=O)[nH]c2ccc(Cl)cc12` (centres undefined) as the compound, how does the EC50 [1] read?
Its EC50 is 114 nM.

And the EC50 [2]?
Its EC50 is 5.6 nM.

And the EC50 [3]?
Its EC50 is 1.1 nM.

What about the EC50 [4] of the same compound?
The EC50 was 18.8 nM.

With `COP(=O)(c1c(C(N)=O)[nH]c2ccc(Cl)cc12)C1CCCCC1` (centres undefined) as the compound, how does the EC50 [1] read?
The EC50 was over 1000 nM.

What about the EC50 [2] of the same compound?
The EC50 was 219 nM.

What about the EC50 [3] of the same compound?
Its EC50 is 2.5 nM.

What about the EC50 [4] of the same compound?
The EC50 was 101 nM.

With `COP(=O)(c1cc(C)cc(Br)c1)c1c(C(N)=O)[nH]c2ccc(Cl)cc12` (centres undefined) as the compound, how does the EC50 [1] read?
Its EC50 is 368 nM.

And the EC50 [2]?
The EC50 was 6 nM.

And the EC50 [3]?
Its EC50 is 3 nM.

And the EC50 [4]?
Its EC50 is 25 nM.

For `COP(=O)(c1cc(C)cc(F)c1)c1c(C(N)=O)[nH]c2ccc(Cl)cc12` (centres undefined), which solubility [10] is on record?
Its solubility is 1.7 µM (≈ 0.647 µg/mL).

And the EC50 [1]?
Its EC50 is 69 nM.

What about the EC50 [2] of the same compound?
Its EC50 is 3.4 nM.

And the EC50 [3]?
Its EC50 is 0.2 nM.

And the EC50 [4]?
The EC50 was 0.5 nM.

From ChEMBL document CHEMBL3779828, “Discovery of the Aryl-phospho-indole IDX899, a Highly Potent Anti-HIV Non-nucleoside Reverse Transcriptase Inhibitor” (J Med Chem, 2016)
